For experiment [1], the target named is T1, Cyclooxygenase (Bos taurus, UniProt O62664+O62698).
T1 sequence (O62664 whole entry): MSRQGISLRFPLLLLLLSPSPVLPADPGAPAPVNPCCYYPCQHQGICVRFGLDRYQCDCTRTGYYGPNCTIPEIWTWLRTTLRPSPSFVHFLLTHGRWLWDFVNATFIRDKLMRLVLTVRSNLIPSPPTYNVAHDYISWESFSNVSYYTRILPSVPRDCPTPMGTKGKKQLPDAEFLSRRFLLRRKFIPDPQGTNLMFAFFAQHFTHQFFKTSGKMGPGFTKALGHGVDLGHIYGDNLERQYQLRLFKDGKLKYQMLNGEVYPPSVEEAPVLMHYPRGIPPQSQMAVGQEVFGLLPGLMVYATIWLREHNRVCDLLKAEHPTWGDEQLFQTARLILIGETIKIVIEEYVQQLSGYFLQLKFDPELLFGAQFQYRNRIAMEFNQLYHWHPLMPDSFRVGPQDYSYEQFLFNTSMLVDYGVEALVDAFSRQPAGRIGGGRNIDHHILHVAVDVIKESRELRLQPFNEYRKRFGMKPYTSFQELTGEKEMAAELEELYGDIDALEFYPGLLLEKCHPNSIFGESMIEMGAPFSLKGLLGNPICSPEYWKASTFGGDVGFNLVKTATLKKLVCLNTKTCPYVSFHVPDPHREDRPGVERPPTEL
T1 sequence (O62698 whole entry): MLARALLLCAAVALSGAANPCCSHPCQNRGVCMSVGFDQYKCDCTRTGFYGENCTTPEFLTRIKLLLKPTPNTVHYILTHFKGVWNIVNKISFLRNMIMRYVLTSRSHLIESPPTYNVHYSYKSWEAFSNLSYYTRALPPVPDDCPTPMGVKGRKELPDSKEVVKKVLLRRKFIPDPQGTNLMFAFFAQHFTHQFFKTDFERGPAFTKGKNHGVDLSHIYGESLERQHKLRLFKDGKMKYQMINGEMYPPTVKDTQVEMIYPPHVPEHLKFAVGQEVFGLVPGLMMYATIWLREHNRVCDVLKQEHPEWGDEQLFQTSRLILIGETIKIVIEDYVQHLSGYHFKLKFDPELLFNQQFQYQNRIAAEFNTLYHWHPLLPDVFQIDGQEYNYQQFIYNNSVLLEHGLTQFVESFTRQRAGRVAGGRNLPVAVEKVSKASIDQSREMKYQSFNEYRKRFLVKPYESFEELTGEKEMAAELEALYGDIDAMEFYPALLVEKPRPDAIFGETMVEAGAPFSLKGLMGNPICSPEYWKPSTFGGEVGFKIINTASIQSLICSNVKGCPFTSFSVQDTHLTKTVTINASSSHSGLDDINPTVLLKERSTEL
Description: Evaluated for the inhibition of Prostaglandin synthetase obtained from bovine seminal vesicles at the dose of 20 mg/kg (p.o.). Details: dose 20 mg/kg, route oral. Put shortly:
(§1)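 Cyclooxygenase-containing enzyme was a lyophilized 600g supernatant of bovine seminal vesicle homogenate in 0.05 M phosphate, pH 7.8. The assay used 0.1 M phosphate pH 7.8 with epinephrine and enzyme, and drug stocks of 3×10^-1 to 3×10^-6 M. After 3 min at 30 °C, arachidonic acid was added. Activity was taken as substrate minus basal O2-uptake rate, run in triplicate, and IC50 came from regression on log concentration.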

The test system of experiment [2] is Rattus norvegicus. Description: Percent change of the antiinflammatory activity in the 5-h Evans Blue-Carrageenan induced pleural effusion assay at the dose of 4.0 mg/kg (p.o.). Particulars: route oral. The experiment is classed as functional. In outline:
(§2)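 Six fasted male rats per group received compound orally by gavage (10 mL/kg) in vehicle containing 0.5% Tween 80. Pleural effusion was induced by intrapleural injection of 5 mL 0.075% Evans blue–0.5% carrageenan type 7 and measured after 5 h. Results are given as percent change in pleural fluid volume versus a concurrent control group, with indomethacin 4.0 mg/kg as standard.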

In experiment [3] the test system is Rattus norvegicus. Description: Percent change of the antiinflammatory activity in the 5-h Evans Blue-Carrageenan induced pleural effusion assay at the dose of 20 mg/kg (p.o.). The experiment is classed as functional. As to conditions: route oral. Put shortly:
as §2

Experiment [4] has as its system Rattus norvegicus. Description: Evaluated for the antiinflammatory activity in the 5-h Evans Blue-Carrageenan induced pleural effusion assay at the dose of 20 mg/kg (p.o.). The experiment is classed as functional. Particulars: route oral. In outline:
as §2

Experiment [5] has as its system Rattus norvegicus. Description: Evaluated for the antiinflammatory activity in the 5-h Evans Blue-Carrageenan induced pleural effusion assay at the dose of 4.0 mg/kg (p.o.). The experiment is classed as functional. As to conditions: route oral. In outline:
as §2

Experiment [6] relates to Rattus norvegicus. Description: Percent activity in the 5-h Evans Blue-Carrageenan induced pleural effusion assay at the dose of 4.0 mg/kg (p.o.). Particulars: route oral. The experiment is classed as functional. In outline: as §2
The target of experiment [7] is T1, Cyclooxygenase. Description: Evaluated for the inhibition of prostaglandin synthetase obtained from bovine seminal vesicles at the dose of 4.0 mg/kg (p.o.). Set-up: dose 4 mg/kg, route oral.
The test system of experiment [8] is Rattus norvegicus. Description: Percent change of the antiinflammatory activity in the 5-h Evans Blue-Carrageenan induced pleural effusion assay at the dose of 0.8 mg/kg (p.o.). Particulars: route oral. The experiment is classed as functional. Put shortly: as §2
The subject of experiment [9] is Rattus norvegicus. Description: Percent activity in the 5-h Evans Blue-Carrageenan induced pleural effusion assay at the dose of 0.16 mg/kg (p.o.). As to conditions: route oral. The experiment is classed as functional. Put shortly:
as §2

For experiment [10], the system named is Rattus norvegicus. Description: Evaluated for the antiinflammatory activity in the 5-h Evans Blue-Carrageenan induced pleural effusion assay at the dose of 0.16 mg/kg (p.o.). Particulars: route oral. The experiment is classed as functional. Put shortly: as §2
Experiment [11] has as its system Rattus norvegicus. Description: Evaluated for the antiinflammatory activity in the 5-h Evans Blue-Carrageenan induced pleural effusion assay at the dose of 0.8 mg/kg (p.o.). The experiment is classed as functional. Particulars: route oral. Put shortly: as §2
Experiment [12] has as its target T1, Cyclooxygenase. Description: Evaluated for the inhibition of Prostaglandin synthetase obtained from bovine seminal vesicles at the dose of 4 mg/kg p.o. Details: dose 4 mg/kg, route oral. Put shortly:
as §1

Experiment [13] has as its system Rattus norvegicus. Description: Persent change of the antiinflammatory activity in the 5-h Evans Blue-Carrageenan induced pleural effusion assay at the dose of 4.0 mg/kg (p.o.). The experiment is classed as functional. As to conditions: route oral. Put shortly: as §2
The test system of experiment [14] is Rattus norvegicus. Description: Persent change of the antiinflammatory activity in the 5-h Evans Blue-Carrageenan induced pleural effusion assay at the dose of 0.16 mg/kg (p.o.). The experiment is classed as functional. As to conditions: route oral. Put shortly: as §2
The test system of experiment [15] is Rattus norvegicus. Description: Persent change of the antiinflammatory activity in the 5-h Evans Blue-Carrageenan induced pleural effusion assay at the dose of 0.8 mg/kg (p.o.). Particulars: route oral. The experiment is classed as functional. In outline:
as §2

Experiment [16] concerns the target T1, Cyclooxygenase. Description: Evaluated for the inhibition of Prostaglandin synthetase obtained from bovine seminal vesicles at the dose of 100 mg/kg (p.o.). Details: dose 100 mg/kg, route oral. Put shortly: as §1
For experiment [17], the system named is Rattus norvegicus. Description: Percent activity in the 5-h Evans Blue-Carrageenan induced pleural effusion assay at the dose of 100 mg/kg (p.o.). The experiment is classed as functional. Particulars: route oral. In outline:
as §2

For experiment [18], the system named is Rattus norvegicus. Description: Percent activity in the 5-h Evans Blue-Carrageenan induced pleural effusion assay at the dose of 20 mg/kg (p.o.). As to conditions: route oral. The experiment is classed as functional. In outline:
as §2

Experiment [19] deals with Rattus norvegicus. Description: Evaluated for the antiinflammatory activity in the 5-h Evans Blue-Carrageenan induced pleural effusion assay at the dose of 100 mg/kg (p.o.). The experiment is classed as functional. Particulars: route oral. Put shortly:
as §2

Experiment [20] concerns Rattus norvegicus. Description: Percent change of the antiinflammatory activity in the 5-h Evans Blue-Carrageenan induced pleural effusion assay at the dose of 100 mg/kg (p.o.). The experiment is classed as functional. Particulars: route oral. In outline: as §2
Experiment [21] relates to Rattus norvegicus. Description: Persent change of the antiinflammatory activity in the 5-h Evans Blue-Carrageenan induced pleural effusion assay at the dose of 20 mg/kg (p.o.). The experiment is classed as functional. Particulars: route oral. Put shortly: as §2

For the compound `Nc1c(CC(=O)[O-])cccc1Oc1ccccc1.[Na+]`, at Cyclooxygenase [1], the IC50 – broadly, the concentration that inhibits the measured activity by half – was determined as 420 µM. For the same compound, the Change in the experiment on Rattus norvegicus [2] is reported as 4%; with Rattus norvegicus [3], -7%. Moreover, the Pleural fluid with Rattus norvegicus [4] was determined as 5.1 mL; in the experiment with Rattus norvegicus [5] it was 5.7 mL.
Regarding `CC(C(=O)[O-])c1ccc(-c2ccccc2)cc1.[Na+]` (centres undefined), on Cyclooxygenase [1], the IC50 is 12 µM. Also, the Change with Rattus norvegicus [2] is reported as -42%; in the experiment on Rattus norvegicus [3], -52%. For the same compound, the Pleural fluid with Rattus norvegicus [4] was 2.9 mL; with Rattus norvegicus [5] it was 3.4 mL.
As to `CC(C(=O)[O-])c1cccc(Oc2ccccc2)c1.[Na+]` (centres undefined) [FENOPROFEN SODIUM], the IC50 on Cyclooxygenase [1] amounted to 98 µM. Moreover, the Change with Rattus norvegicus [3] is recorded as -29%; in the experiment on Rattus norvegicus [6], -6%. For the same compound, the figures for the Pleural fluid in the experiment on Rattus norvegicus [4] and in the experiment on Rattus norvegicus [5] were 3.9 mL and 5.2 mL, respectively.
At Cyclooxygenase [7], `Nc1c(CC(=O)[O-])cccc1C(=O)c1ccccc1.[Na+]` [AMFENAC SODIUM] gave an IC50 of 0.2 µM. The Change is -25% in the experiment on Rattus norvegicus [2], -17% with Rattus norvegicus [8] and -15% in the experiment with Rattus norvegicus [9]. For the same compound, the Pleural fluid in the experiment with Rattus norvegicus [10] was 5.1 mL; in the experiment with Rattus norvegicus [11], 5 mL; with Rattus norvegicus [5] it was 4.5 mL.
On Cyclooxygenase [12], `O=C([O-])Cc1cccc(C(=O)c2ccccc2)c1.[Na+]` came in with an IC50 of 40 µM. Further, in the experiment with Rattus norvegicus [13], the Change is -7%. Further, the Pleural fluid with Rattus norvegicus [5] is 5.9 mL.
`Nc1cc(-c2ccccc2)ccc1CC(=O)[O-].[Na+]`: the IC50 at Cyclooxygenase [1] worked out at 170 µM. The Change in the experiment with Rattus norvegicus [2] is recorded as -9%; in the experiment with Rattus norvegicus [3] it was -34%. The Pleural fluid with Rattus norvegicus [4] stood at 3.9 mL; in the experiment with Rattus norvegicus [5] it was 5.4 mL.
Consider `O=C([O-])Cc1ccc(-c2ccccc2)cc1.[Na+]`, for which, on Cyclooxygenase [1], the half-inhibitory concentration (IC50) came out at 420 µM. The Change in the experiment on Rattus norvegicus [2] was -21%; with Rattus norvegicus [3] it was -35%. The Pleural fluid with Rattus norvegicus [4] stood at 3.9 mL; with Rattus norvegicus [5], 4.7 mL.
At Cyclooxygenase [12], `CC(C(=O)[O-])c1cccc(C(=O)c2ccccc2)c1.[Na+]` (centres undefined) [KETOPROFEN SODIUM] registered an IC50 of 3.4 µM. The Change is given as -4% with Rattus norvegicus [14], -24% in the experiment on Rattus norvegicus [15] and -41% in the experiment with Rattus norvegicus [13]. Further, the values for the Pleural fluid in the experiment on Rattus norvegicus [10], in the experiment with Rattus norvegicus [11] and in the experiment with Rattus norvegicus [5] were 5.8 mL, 4.6 mL and 3.6 mL, respectively.
Turning to `CN(C)c1c(CC(=O)[O-])cccc1C(=O)c1ccccc1.[Na+]`, the IC50 against Cyclooxygenase [16] is over 1000 µM. The Change in the experiment on Rattus norvegicus [2] was -5%; in the experiment with Rattus norvegicus [17] it was -36%; with Rattus norvegicus [18], -16%. For the same compound, the Pleural fluid in the experiment on Rattus norvegicus [19] turned out to be 3.9 mL; in the experiment with Rattus norvegicus [4], 5.2 mL; with Rattus norvegicus [5] it was 5.9 mL.
Take `COc1ccc2c(c1)c(CC(=O)O)c(C)n2C(=O)c1ccc(Cl)cc1` [INDOMETHACIN]: in the experiment with Rattus norvegicus [13], the Change is listed as -28%. For the same compound, the Pleural fluid in the experiment on Rattus norvegicus [5] was 4 mL.
On to `CC(C(=O)[O-])c1cccc(C(=O)c2ccccc2)c1N.[Na+]` (centres undefined), for which the IC50 against Cyclooxygenase [16] is 1 µM. The Change in the experiment on Rattus norvegicus [2] is -4%; with Rattus norvegicus [20] it was -38%. In addition, the Pleural fluid came to 3.4 mL in the experiment with Rattus norvegicus [19] and 6 mL in the experiment on Rattus norvegicus [5].
On to `O=C([O-])Cc1cccc(Oc2ccccc2)c1.[Na+]`, for which, on Cyclooxygenase [1], the IC50 was over 1000 µM. The values for the Change in the experiment with Rattus norvegicus [21] and in the experiment with Rattus norvegicus [13] were -11% and -7%, respectively. Also, the Pleural fluid was 4.9 mL in the experiment with Rattus norvegicus [4] and 5.1 mL with Rattus norvegicus [5].
In turn, `O=C([O-])Cc1cccc(C(=O)c2ccccc2)c1Cl.[Na+]` yielded a concentration for half-maximal inhibition (IC50) at Cyclooxygenase [16] of over 100 µM. Besides, in the experiment with Rattus norvegicus [20], the Change was -8%. Further, the Pleural fluid with Rattus norvegicus [19] worked out at 5.7 mL.

The values are drawn from ChEMBL document CHEMBL1122044, “Antiinflammatory agents. 2. Syntheses and antiinflammatory activity of substituted 2-aminophenylacetic acid derivatives” (J Med Chem, 1982).
